Measurements taken from paper PMC3109609 (Journal of medicinal chemistry, 2010).
Several values for one entry are separate records, joined by “and”; a condition that tells them apart may be missing. Equal values may be shown once.

Key:
[1] = format: physicochemical
Summary of the method: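 Reverse-phase HPLC retention time gave log k (capacity factor). A calibration line of log k against known logP was built from reference compounds and used to convert each test compound's log k to logP.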

human ΔF508-CFTR = human ΔF508-CFTR (Homo sapiens, UniProt P13569, DEL508-508); experiment: ΔF508-CFTR corrector activity assay; format: cell-based; conditions: concentration-dependent increase in I− influx in FRT ΔF508-CFTR cells

For `COc1ccc(Cl)cc1Nc1nc(-c2sc(NC(=O)C(C)(C)C)nc2C)cs1` [compound 1, reference compound], the chromatographic logP [1] was > 5.

In the case of `COc1ccc(Cl)cc1Cn1nc(-c2sc(NC(=O)C(C)(C)C)nc2C)cc1C(=O)N1CCOCC1` [14h, N-(5-(1-(5-chloro-2-methoxybenzyl)-5-(morpholine-4-carbonyl)-1H-pyrazol-3-yl)-4-methylthiazol-2-yl)pivalamide], the chromatographic logP [1] is reported as 4.1 and the “logP difference versus bithiazole 1 (lower)” value ([1]; 14h compared with bithiazole CF corrector 1) is reported as 1.2 log units and ~ 1.2 log units.

With `COc1ccc(Cl)cc1Cn1nc(-c2sc(NC(=O)C(C)(C)C)nc2C)cc1C(=O)NCCO` [14j, 1-(5-chloro-2-methoxybenzyl)-N-(2-hydroxyethyl)-3-(4-methyl-2-pivalamidothiazol-5-yl)-1H-pyrazole-5-carboxamide] the “ΔF508-CFTR corrector activity (in words)” value (human ΔF508-CFTR) was “retains corrector activity” and the chromatographic logP [1] was 3.5.

With `COc1ccc(NC(=O)c2cc(-c3sc(NC(=O)C(C)(C)C)nc3C)n(-c3ccc(Br)cc3)n2)cc1` [11d, 1-(4-Bromophenyl)-N-(4-methoxyphenyl)-5-(4-methyl-2-pivalamidothiazol-5-yl)-1H-pyrazole-3-carboxamide] the “ΔF508-CFTR corrector activity (in words)” value (human ΔF508-CFTR) was “relatively low activity”.
